From ChEMBL document CHEMBL1799916, “Novel 3,5-bis(bromohydroxybenzylidene)piperidin-4-ones as coactivator-associated arginine methyltransferase 1 inhibitors: enzyme selectivity and cellular activity” (J Med Chem, 2011)
Calls of active or inactive are those of the source. No cut-off for these calls is given here.

Legend:
[1] = molecular target: T1, Histone-arginine methyltransferase CARM1 (Homo sapiens) (UniProt Q86X55); experiment: Inhibition of CARM1-mediated methylation of PABP1 at 20 uM after 90 mins by scintillation counting in presence of S-adenosyl-l-[methyl-3H]methionine
T1 sequence (whole entry): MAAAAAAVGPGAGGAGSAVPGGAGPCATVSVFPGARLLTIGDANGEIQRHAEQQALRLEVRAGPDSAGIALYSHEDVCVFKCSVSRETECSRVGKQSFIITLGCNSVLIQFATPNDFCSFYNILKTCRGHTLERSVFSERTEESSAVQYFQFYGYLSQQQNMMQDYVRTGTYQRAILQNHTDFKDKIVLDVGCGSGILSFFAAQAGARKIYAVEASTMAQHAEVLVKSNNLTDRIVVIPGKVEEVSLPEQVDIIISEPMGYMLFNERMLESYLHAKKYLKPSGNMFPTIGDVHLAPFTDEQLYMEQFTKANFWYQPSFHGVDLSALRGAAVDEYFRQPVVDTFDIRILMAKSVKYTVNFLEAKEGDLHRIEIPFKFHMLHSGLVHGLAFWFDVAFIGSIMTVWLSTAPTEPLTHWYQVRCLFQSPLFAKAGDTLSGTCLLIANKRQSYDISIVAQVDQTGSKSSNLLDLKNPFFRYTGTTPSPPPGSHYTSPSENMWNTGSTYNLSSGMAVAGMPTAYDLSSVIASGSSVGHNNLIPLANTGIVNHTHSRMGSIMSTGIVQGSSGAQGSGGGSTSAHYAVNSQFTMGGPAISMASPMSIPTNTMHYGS
How it was run: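 Recombinant CARM1 with PABP1 substrate in PBS pH 7.4 containing [³H]AdoMet, compound at 20 μM. Incubated 90 min at 30 °C, then SDS-PAGE, PVDF transfer and overnight film fluorography. Substrate bands cut out for scintillation counting.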

[2] = molecular target: T2, Histone-arginine methyltransferase CARM1 (Homo sapiens, UniProt Q86X55); experiment: Inhibition of CARM1-mediated methylation of PABP1 after 90 mins by scintillation counting in presence of S-adenosyl-l-[methyl-3H]methionine
T2 sequence (Q86X55 whole entry): T1 sequence (whole entry)

[3] = molecular target: Protein arginine N-methyltransferase 1 (Homo sapiens, UniProt Q99873); experiment: Inhibition of PRMT1-mediated methylation of NPL3 after 90 mins by scintillation counting in presence of S-adenosyl-l-[methyl-3H]methionine
Protein arginine N-methyltransferase 1, sequence (Q99873 whole entry): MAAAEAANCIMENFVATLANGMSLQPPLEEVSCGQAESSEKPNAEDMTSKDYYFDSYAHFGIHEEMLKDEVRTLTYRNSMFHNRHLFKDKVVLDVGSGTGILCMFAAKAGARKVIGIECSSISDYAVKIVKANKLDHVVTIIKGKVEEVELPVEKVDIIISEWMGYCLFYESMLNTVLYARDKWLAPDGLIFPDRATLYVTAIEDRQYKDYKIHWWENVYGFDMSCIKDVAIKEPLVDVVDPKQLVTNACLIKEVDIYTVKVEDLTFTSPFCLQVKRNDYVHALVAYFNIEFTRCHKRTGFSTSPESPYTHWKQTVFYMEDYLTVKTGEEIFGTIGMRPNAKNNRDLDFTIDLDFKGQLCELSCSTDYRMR

[4] = molecular target: T3, Histone-lysine N-methyltransferase SETD7 (Homo sapiens, UniProt Q8WTS6); experiment: Inhibition of SET7-mediated methylation of histone H3 after 90 mins by scintillation counting in presence of S-adenosyl-l-[methyl-3H]methionine
T3 sequence (Q8WTS6 whole entry): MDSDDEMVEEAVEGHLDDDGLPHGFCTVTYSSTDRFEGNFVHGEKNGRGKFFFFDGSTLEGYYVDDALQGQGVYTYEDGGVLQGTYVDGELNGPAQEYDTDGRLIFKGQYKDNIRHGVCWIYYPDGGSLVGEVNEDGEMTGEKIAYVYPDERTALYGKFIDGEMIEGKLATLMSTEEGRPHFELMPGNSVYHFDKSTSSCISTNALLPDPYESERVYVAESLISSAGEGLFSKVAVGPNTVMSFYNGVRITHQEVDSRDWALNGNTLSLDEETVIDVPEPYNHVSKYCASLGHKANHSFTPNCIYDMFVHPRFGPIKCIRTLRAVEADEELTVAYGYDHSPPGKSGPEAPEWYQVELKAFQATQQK

| SMILES | inhibition [1] | IC50 [2] | IC50 [3] | IC50 [4] |
| --- | --- | --- | --- | --- |
| COc1ccccc1CN1C/C(=C\c2ccc(O)c(Br)c2)C(=O)/C(=C/c2ccc(O)c(Br)c2)C1 | inactive |  |  |  |
| O=C1/C(=C/c2ccc(O)c(Br)c2)CN(CCCc2ccccc2)C/C1=C\c1ccc(O)c(Br)c1 | inactive | 16 µM | > 667 µM | > 667 µM |
| O=C1/C(=C/c2ccc(O)c(Br)c2)CN(Cc2ccccc2Cl)C/C1=C\c1ccc(O)c(Br)c1 |  | 12.5 µM | > 667 µM | > 667 µM |
| Cc1ccc(CN2C/C(=C\c3ccc(O)c(Br)c3)C(=O)/C(=C/c3ccc(O)c(Br)c3)C2)cc1 | inactive | 11.9 µM | > 667 µM | > 333 µM |
| Cc1ccccc1CN1C/C(=C\c2ccc(O)c(Br)c2)C(=O)/C(=C/c2ccc(O)c(Br)c2)C1 |  | 10.3 µM | > 667 µM | > 667 µM |
| O=C1/C(=C/c2ccc(O)c(Br)c2)CN(CCc2ccccc2)C/C1=C\c1ccc(O)c(Br)c1 |  | 14.8 µM | > 667 µM | > 667 µM |
| COc1cccc(CN2C/C(=C\c3ccc(O)c(Br)c3)C(=O)/C(=C/c3ccc(O)c(Br)c3)C2)c1 | inactive |  |  |  |
| COc1ccc(CN2C/C(=C\c3ccc(O)c(Br)c3)C(=O)/C(=C/c3ccc(O)c(Br)c3)C2)cc1 | inactive |  |  |  |
| O=C1/C(=C/c2ccc(O)c(Br)c2)CN(Cc2ccc(Cl)cc2)C/C1=C\c1ccc(O)c(Br)c1 |  | 12.2 µM | > 667 µM | > 600 µM |
